{"data": "Results pooled from the literature", "cell line": "MDA-MB-231", "effect on": "cell growth or viability"}
{"Compound": "Cc1ccc2nc(-c3ccc(Cl)cc3)n(Cc3ccccc3Cl)c2c1", "test": "MTT", "endpoint": "IC50", "value": "74.2 µM"}
{"Compound": "CCc1cccc(CN2CCc3cc(OS(N)(=O)=O)c(OC)cc3C2)c1", "test": "WST-1", "conditions": "96 h", "endpoint": "GI50", "value": "8 µM"}
{"Compound": "O=C1CCCCC1=C1Sc2nc3ccc(S(=O)(=O)N4CCCC4)cc3nc2S1", "test": "MTT", "conditions": "100 µM, 24 h", "endpoint": "viability", "value": "8.2%"}
{"Compound": "c1ccc2[nH]c(-c3ccc4c(c3)OCO4)nc2c1", "test": "MTT", "conditions": "48 h", "endpoint": "IC50", "value": "> 100 µM"}
{"Compound": "COc1ccc(/C=C\\c2cc(OC)c(OC)c(OC)c2)cc1O", "test": "imaging", "conditions": "72 h", "endpoint": "CC50", "value": "0.0037 µM"}
{"Compound": "Cc1ccc2nc(-c3cc(Br)ccc3O)[nH]c2c1", "test": "MTT", "conditions": "48 h", "endpoint": "IC50", "value": "6.69 µM"}
{"Compound": "CCc1cc(CN2CCc3cc(OS(N)(=O)=O)c(OC)cc3C2)cc(CC)c1CC", "test": "WST-1", "conditions": "96 h", "endpoint": "GI50", "value": "5.7 µM"}
{"Compound": "C[C@]1(c2nc3c(C(N)=O)cccc3[nH]2)CCCN1", "test": "ATP luminescence", "conditions": "7 days", "endpoint": "EC50", "value": "> 10 µM"}
{"Compound": "COc1cc2c(cc1OS(N)(=O)=O)CCN(Cc1cccc(OC(F)(F)F)c1)C2", "test": "WST-1", "conditions": "96 h", "endpoint": "GI50", "value": "2.29 µM"}
{"Compound": "Cc1ccc2nc(-c3ccc(F)cc3)[nH]c2c1", "test": "MTT", "conditions": "48 h", "endpoint": "IC50", "value": "> 100 µM"}
{"Compound": "COc1cc2c(cc1O)CCN(Cc1cc(Cl)c(OC)c(OC)c1)C2", "test": "WST-1", "conditions": "96 h", "endpoint": "GI50", "value": "0.4 µM"}
{"Compound": "O=C(c1cc(Cc2n[nH]c(=O)c3ccccc23)ccc1F)N1CCN(C(=O)C2CC2)CC1", "test": "ATP luminescence", "conditions": "7 days", "endpoint": "EC50", "value": "~5 µM"}
{"Compound": "CC/C(=C(\\c1ccccc1)c1ccc(OCCN(C)C)cc1)c1ccccc1", "test": "ATP luminescence", "conditions": "72 h", "endpoint": "EC90", "value": "33.4 µM"}
{"Compound": "COc1cccc2c1C(=O)c1c(O)c3c(c(O)c1C2=O)C[C@@](O)(C(=O)CO)C[C@@H]3O[C@H]1C[C@H](N)[C@H](O)[C@H](C)O1", "test": "MTT", "conditions": "3.125 µM, 24 h", "endpoint": "viability", "value": "52.6%"}
{"Compound": "Clc1ccc(-c2nc3ccccc3[nH]2)c(Cl)c1", "test": "MTT", "conditions": "48 h", "endpoint": "IC50", "value": "52.2 µM"}
{"Compound": "CCOc1cccc(CN2CCc3cc(O)c(OC)cc3C2)c1", "test": "WST-1", "conditions": "96 h", "endpoint": "GI50", "value": "> 100 µM"}
{"Compound": "c1ccc2[nH]c(-c3ccncc3)nc2c1", "test": "MTT", "conditions": "48 h", "endpoint": "IC50", "value": "> 100 µM"}
{"Compound": "COc1cc2c(cc1O)CCN(Cc1cccc(NC(C)=O)c1)C2", "test": "WST-1", "conditions": "96 h", "endpoint": "GI50", "value": "> 100 µM"}
{"Compound": "C[C@]12CC[C@@H]3c4ccc(O)cc4CC[C@H]3[C@@H]1CC[C@@H]2O", "test": "ATP luminescence", "conditions": "72 h", "endpoint": "EC50", "value": "35.8 µM"}
{"Compound": "COc1cc2c(cc1OS(N)(=O)=O)CCN(Cc1cccc(C(C)=O)c1)C2", "test": "WST-1", "conditions": "96 h", "endpoint": "GI50", "value": "0.983 µM"}
{"Compound": "Cc1ccc2nc(-c3ccc([N+](=O)[O-])cc3)n(Cc3ccc(Cl)cc3)c2c1", "test": "MTT", "endpoint": "IC50", "value": "9.02 µM"}
{"Compound": "COc1cc2c(cc1OS(N)(=O)=O)CCN(Cc1cccc(C#N)c1)C2", "test": "WST-1", "conditions": "96 h", "endpoint": "GI50", "value": "4.7 µM"}
{"Compound": "N#CC(C(=O)Nc1cccc(C(F)(F)F)c1)=C1Sc2nc3ccc(S(=O)(=O)N4CCCC4)cc3nc2S1", "test": "MTT", "conditions": "3.125 µM, 24 h", "endpoint": "viability", "value": "77.1%"}
{"Compound": "COc1cc2c(cc1OS(N)(=O)=O)CCN(Cc1cccc([N+](=O)[O-])c1)C2", "test": "WST-1", "conditions": "96 h", "endpoint": "GI50", "value": "1.91 µM"}
{"Compound": "C=CCn1c(-c2ccc(OC)c(OC)c2)nc2ccccc21", "test": "MTT", "endpoint": "IC50", "value": "31.2 µM"}
{"Compound": "COc1cccc2c1C(=O)c1c(O)c3c(c(O)c1C2=O)C[C@@](O)(C(=O)CO)C[C@@H]3O[C@H]1C[C@H](N)[C@H](O)[C@H](C)O1", "test": "MTT", "conditions": "48 h", "endpoint": "IC90", "value": "> 20 µM"}
{"Compound": "CCOC(=O)C(C(C)=O)=C1Sc2nc3ccc(S(=O)(=O)N4CCCC4)cc3nc2S1", "test": "MTT", "conditions": "100 µM, 24 h", "endpoint": "viability", "value": "3.7%"}
{"Compound": "CCOc1cc(CN2CCc3cc(OS(N)(=O)=O)c(OC)cc3C2)cc(OCC)c1OCC", "test": "WST-1", "conditions": "96 h", "endpoint": "GI50", "value": "4.4 µM"}
{"Compound": "CCOc1cccc(CN2CCc3cc(OS(N)(=O)=O)c(OC)cc3C2)c1", "test": "WST-1", "conditions": "96 h", "endpoint": "GI50", "value": "0.65 µM"}
